Compound activity from PubChem BioAssay.
M1 antag – blocks human M1 muscarinic receptor | inhibition, % at 3 µM | AID 588852 | CHO-K1 hM1, Fluo-8 calcium fluorescence, ACh EC80 antagonist | actives 1.3% (n = 360,000) | P11229;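 active = percent inhibition above its own plate's cutoff, namely the mean of that plate's compound wells plus 3 SD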;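 note: peak over basal fluorescence ratio during 140 s after agonist addition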
TAAR1 antagonist – human TAAR1 antagonism; actives 1.5% (n = 360,000); Q96RJ0; CHO RD-HGA16 TAAR1, Fluo-8 calcium fluorescence, antagonist; inhibition, % at 3 µM;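 active = inhibition above a per-plate cutoff, the mean inhibition of test compounds on that plate plus 3 SD, cut at about 49% in these data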
Target sequence (Q96RJ0 whole entry, looked up): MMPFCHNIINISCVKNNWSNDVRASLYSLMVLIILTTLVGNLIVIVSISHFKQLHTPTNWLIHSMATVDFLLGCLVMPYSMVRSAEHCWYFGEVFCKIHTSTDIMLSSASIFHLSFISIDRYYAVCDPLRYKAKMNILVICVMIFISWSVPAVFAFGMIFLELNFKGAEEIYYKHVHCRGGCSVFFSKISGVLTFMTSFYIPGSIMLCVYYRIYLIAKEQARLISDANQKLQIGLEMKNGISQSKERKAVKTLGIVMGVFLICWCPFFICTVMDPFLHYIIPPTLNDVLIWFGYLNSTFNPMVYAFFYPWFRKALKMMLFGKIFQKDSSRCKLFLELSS
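Assay system: RD-HGA16 CHO cells with stable hTAAR1 and Gα16 / Reagent: EC80 β-phenethylamine stimulus / Doses: 3 µM, single point / Timing: dye loading 75 min at 37 °C, then 30 min room temperature / Measured by: Fluo-8 intracellular calcium dye fluorescence, real-time kinetic reads / Controls: vehicle wells and EC80 agonist wells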
TAAR1 agonist – agonists of human TAAR1; Q96RJ0; CHO RD-HGA16 TAAR1, Fluo-8 calcium fluorescence; vehicle wells 0%, saturating PEA agonist 100%; activation, % at 3 µM; actives 0.99% (n = 360,000);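 active = activation above the mean activation of all test compounds in the run plus 3 SD, cut at about 38% in these data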
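System: CHO-derived RD-HGA16 cells with stable Gα16 and human TAAR1. Times: 17-24 h plating, Fluo-8 75 min 37 °C, 30 min RT. Measured by: calcium-sensitive Fluo-8 signal, excitation 470-495, emission 515-575 nm. Read-out basis: % activation relative to PEA EC100 response. Control set: DMSO and PEA EC100. Repeats: no replicates (n 1).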
CHRM1 PAM – potentiates human M1 receptor response to acetylcholine; P11229; activation, % at 3 µM; CHO-K1 hM1, Fluo-8 calcium fluorescence, ACh EC20; 0% = ACh EC20, 100% = maximal ACh; actives 0.088% (n = 360,000); in the data active = activation above about 19%, passing the limit was not always enough
M1 ag – activates human CHRM1 receptor; P11229; CHO-K1 hM1, Fluo-8 calcium fluorescence, agonist mode; 0% DMSO, 100% acetylcholine EC100; activation, % at 3 µM; actives 0.33% (n = 360,000); AID 588814;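 active = activation above the run's mean compound activation plus 3 SD, cut at about 16% in these data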;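 note: peak over basal fluorescence ratio within a 140 s kinetic read after compound addition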
A number is an active result; . = inactive; / = no result given; ! = not active in a repeat. Only some compounds are listed: those with a hit (about 3.4% of all), similar ones and a draw of the others.

SMILES	M1 antag	TAAR1 antagonist	TAAR1 agonist	CHRM1 PAM	M1 ag
Cc1c(C(=O)NC(=S)Nc2ccc(NC(=O)c3cccs3)cc2)cccc1[N+](=O)[O-]	33	68	.	.	.
CN(C)CCNC(=S)Nc1ccc(Cl)cc1	.	.	.	25	.
COc1ccc(C(C)c2cc3c(cc2OCC(=O)O)OCO3)cc1 (stereo unspecified)	/	.	.	/	/
O=[N+]([O-])c1cccc(OCCCN2CCC(Cc3ccccc3)CC2)c1	77	.	.	.	.
COC(=O)C1=C(C)N(Cc2ccc(C(F)(F)F)cc2)C(=NCC2CC2)NC1c1ccccc1 (stereo unspecified)	/	.	.	/	/
CC(=O)c1c(C)[nH]c(C(=O)OCCCCN2C(=O)c3ccccc3C2=O)c1C	40	72	.	.	.
C[N+]1(C)CCC(OC(=O)C(O)(c2ccccc2)C2CCCC2)C1 (stereo unspecified)	97.3	.	.	.	.
O=C(NCc1ccccc1)[C@H]1CCCN1C(=O)[C@H]1CCCN1C(=O)c1cccc(Cl)c1	/	.	.	/	/
COCCCn1cc(CN2CC(N3CCN(C4CCN(C)CC4)CC3)CS2(=O)=O)nn1 (stereo unspecified)	/	.	.	/	/
N#Cc1ccccc1S(=O)(=O)N1CCN(c2nc(-c3cccnc3)nc3ccccc23)CC1	50.2	51.2	.	.	.
COC(=O)C1=C(C)N(CC(C)C)C(=S)NC1c1cccc(F)c1 (stereo unspecified)	/	.	.	/	/
COc1ccc(OC)c(-c2cc(C3CCN(c4cc(Cl)nc(N)n4)CC3)[nH]n2)c1	.	56	.	.	.
O=c1oc2ccc(C#CC3(O)CCCCC3)cc2cc1-n1cc(-c2ccccn2)nn1	.	52	.	.	.
CCOC(=O)N1CCN(C2OC(=O)c3ccccc32)CC1 (stereo unspecified)	.	.	38	.	25
CN1CCN(C(=O)c2cnn3c(C(F)(F)F)cc(-c4cccs4)nc23)CC1	.	.	.	.	.
N#CC1=C(N)Oc2cc(O)c(Cl)cc2C1c1ccccc1F (stereo unspecified)	.	.	.	.	26
COc1ccccc1/C=C/CN1CCC(Oc2ccc(C(=O)N3CCCC3)cc2)CC1	73.0	.	.	.	.
O=C1/C(=C\c2cccnc2)Sc2ccccc21	.	.	.	.	19
O=C(CNC1CCCCCC1)Nc1ccc(S(=O)(=O)NC2CC2)cc1	32	.	.	.	.
COc1cc(NC(=O)c2csc(N)n2)cc(C(=O)Nc2cccc(C(F)(F)F)c2)c1	.	53!	.	.	.
CN(C)C(=O)c1cc2c(c(-c3cccc(-c4ccccc4F)c3)n1)[C@@H](CCO)N(S(C)(=O)=O)C2	/	.	.	/	/
O=C1NC(=S)S/C1=C\c1cc(Cl)cc(Cl)c1O	36	65	40	.	40
COC(=O)[C@]12C[C@H](CC(=O)NCC3CCCCC3)C(=O)N(Cc3ccccc3)C1=C[C@H](C(C)(C)C)O[C@@H]2C	/	.	.	/	/
COCCN1C(=O)/C(=C/c2ccc(OCc3ccc(C(=O)O)cc3)c(OC)c2)SC1=Nc1ccccc1	.	73	.	.	.
O=C1c2cccc3c(N4CCCCC4)ccc(c23)C(=O)N1c1ccc(O)cc1	.	.	59	.	.
SMILES	M1 antag	TAAR1 antagonist	TAAR1 agonist	CHRM1 PAM	M1 ag
N#C/C(=C\c1cc([N+](=O)[O-])c(N2CCOCC2)cc1N1CCOCC1)c1nc2ccccc2[nH]1	.	.	.	.	.
C=CCNc1nc(-c2sc(NC(C)=O)nc2C)cs1	.	.	.	.	.
CCOC(=O)c1ccc(NC(=O)C2CCN(S(=O)(=O)c3ccccc3)CC2)cc1	.	.	.	.	.
Cc1ccc(NC(=O)/C=C/c2ccc(S(=O)(=O)N3CCOCC3)cc2)cc1S(=O)(=O)N(C)C	.	66	.	.	.
Cc1cccc(C)c1N1C(=O)c2ccccc2NC(=O)C1C(=O)NCCOc1ccccc1 (stereo unspecified)	/	.	.	/	/
O=C(Nc1ccc(N2CCN(C(=O)c3ccccc3F)CC2)cc1)c1cncc(Br)c1	.	52	.	.	.
CC1(C)CC(NC(=S)NC(=O)c2cc(Br)ccc2Cl)CC(C)(C)N1	.	.	.	.	22
Cc1nc2c(OCc3ccc(F)cc3)cccn2c1N(C)C(=O)CCC1CCCC1	43	.	.	.	.
CC1CCCN(C/C=C/c2ccccc2[N+](=O)[O-])C1 (stereo unspecified)	.	.	.	.	.
Cc1ccccc1-c1csc(C(O)c2ccccc2)n1 (stereo unspecified)	.	.	.	.	.
COc1ccccc1CCn1cnc(-c2ccccc2OC)c1CC(C)C	/	.	.	/	/
O=C(O)C1CCCCC1C(=O)NCCc1ccncc1 (stereo unspecified)	.	.	.	.	.
COc1ccc(CCN2CCCC(CN(C)Cc3cc(OC)ccc3OC)C2)cc1 (stereo unspecified)	.	.	.	.	.
CC(=O)Nc1cccc(NC(=O)CSc2ncc(-c3ccc(Cl)cc3)n2Cc2ccco2)c1	26	85	.	.	.
CCc1ccc(C(=O)Nc2ccc3nc(C)ccc3c2)cc1	.	.	.	.	.
COc1cccc(C(=O)Nc2cc(C)ccc2NC(=O)COc2ccccc2)c1	48	.	.	.	.
COc1ccc(/C=C2\CCc3c2nc2ccccc2c3C(=O)O)cc1OC	.	.	.	.	.
CCOP(=O)(c1ccccc1)c1nc(-c2ccccc2C)oc1N1CCCCC1 (stereo unspecified)	/	.	60	/	/
COc1ccc(OCc2cc(C(=O)NCCN3CCCc4ccccc43)no2)c(Cl)c1	53	.	.	.	.
COC(=O)C[C@@H]1C=C[C@@H](NC(=O)CN(C)C)[C@@H](CO)O1	/	.	.	/	/
O=C(NC1CCCCC1)C(c1ccc(-c2ccccc2)cc1)n1c(=O)c(-c2ccco2)nc2ccccc21 (stereo unspecified)	/	.	.	/	/
CCCCC(=O)Nc1ccc2c(c1)nc(CCN1CCN(c3ccccn3)CC1)n2C	74	.	.	.	.
Cc1ccc(S(=O)(=O)N2CCN(C)CC2)cc1[N+](=O)[O-]	.	/	/	.	.
CCOCc1nc(N)nc(N)c1-c1cccc(Cl)c1	.	.	.	.	.
O=S(=O)(c1ccc(Cl)cc1)N1CCN(C2CCN(Cc3ccccc3)CC2)CC1	37	.	.	.	.
COc1ccccc1N1CCN(C2CCCN(C(=O)c3cccc(-c4ccco4)c3)C2)CC1 (stereo unspecified)	.	.	.	.	.
OC1(c2ccc(OC(F)F)cc2)CSC(=Nc2cccnc2)N1Cc1ccco1 (stereo unspecified)	.	57	.	.	.
